Among the data in ChEMBL document CHEMBL1649480, “Farnesol-induced apoptosis in Candida albicans” (2009) are Activity values, retold here.

The source made the active and inactive calls. The rule behind the calls is not given here.

The test system of experiment [1] is Candida albicans. As to the kind of experiment: Downregulation of ATP synthase subunit D expression in Candida albicans SC5314 at 200 uM after 24 hrs by MALDI-TOF MS. It is filed as functional, organism-based. The method, boiled down: (§1)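 Overnight YNB-glucose SC5314 culture, PBS-washed, adjusted to OD600 0.1 and treated 24 h with 40 or 200 μM farnesol (methanol in controls). Proteomes were compared with untreated cells by 2D SDS-PAGE and MALDI-TOF MS, searched against NCBI nonredundant database. Spots were counted as changed at ≥1.5-fold in three independent experiments.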

Experiment [2] deals with Candida albicans. Briefly: Upregulation of Acetyl-CoA hydrolase/transferase expression in Candida albicans SC5314 at 200 uM after 24 hrs by MALDI-TOF MS. The format is functional, organism-based. The gist of the method: as §1
For experiment [3], the system named is Candida albicans. As to the kind of experiment: Downregulation of Enolase expression in Candida albicans SC5314 at 40 uM after 24 hrs by MALDI-TOF MS. It is filed as functional, organism-based. The gist of the method:
as §1

Experiment [4] has as its system Candida albicans. As to the kind of experiment: Upregulation of Pyruvate decarboxylase expression in Candida albicans SC5314 at 40 uM after 24 hrs by MALDI-TOF MS. It is filed as functional, organism-based. The gist of the method:
(§2)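 SC5314 grown overnight at 30°C, 120 rpm, in yeast nitrogen base (pH 7.0) with 50 mM glucose. Cells were washed in PBS and adjusted to OD600 0.1, then treated 24 h with farnesol from a methanol dilution; controls received methanol. Proteomes of treated and untreated cells were compared by 2-D SDS-PAGE and MALDI-TOF MS, with ProFound searches of the NCBI nonredundant database. Spots changed at least 1.5-fold in three independent experiments were counted.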

The test system of experiment [5] is Candida albicans. As to the kind of experiment: Upregulation of Putative Rho protein GDP dissociation factor expression in Candida albicans SC5314 at 200 uM after 24 hrs by MALDI-TOF MS. The format is functional, organism-based. The method, boiled down: as §2
The test system of experiment [6] is Candida albicans. Briefly: Downregulation of G-beta-like protein expression in Candida albicans SC5314 at 40 uM after 24 hrs by MALDI-TOF MS. It is filed as functional, organism-based. The gist of the method: as §1
Experiment [7] concerns Candida albicans. Briefly: Upregulation of Heat shock protein 60 expression in Candida albicans SC5314 at 200 uM after 24 hrs by MALDI-TOF MS. The format is functional, organism-based. The gist of the method:
as §1

For experiment [8], the system named is Candida albicans. As to the kind of experiment: Induction of apoptosis in Candida albicans SC5314 assessed as activation of caspase activity at 40 uM after 3 hrs by Fluorescence analysis. It is filed as functional. The gist of the method:
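Active caspases in farnesol-exposed cells (40, 100, 200 μM; methanol control, H2O2 positive control) were detected with a FLICA kit per manufacturer. Cells were examined by confocal microscopy, with green-fluorescing cells counted as caspase-positive and unstained cells as nonapoptotic. Percentage of positive cells was recorded.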

Experiment [9] has as its system Candida albicans. Briefly: Upregulation of Heat shock protein 70 expression in Candida albicans SC5314 at 40 uM after 24 hrs by MALDI-TOF MS. The format is functional, organism-based. The gist of the method:
as §1

For experiment [10], the system named is Candida albicans. Briefly: Increase in MCA1 expression in Candida albicans SC5314 at 100 uM after 4 hrs by quantitative PCR analysis. It is filed as functional, organism-based. The method, boiled down: (§3)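 Log-phase SC5314 exposed 4 h to farnesol (methanol vehicle control). cDNA diluted 1:20 and run in SYBR green real-time PCR: 15 min 95°C, then 35 cycles of 95°C 1 min, 58°C 30 s, 72°C 30 s, with a melt curve check. MCA1 level was calculated by 2^−ΔΔCT against ACT1 and RPP2B reference genes.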

In experiment [11] the test system is Candida albicans. Briefly: Upregulation of POR1 expression in Candida albicans SC5314 at 200 uM after 24 hrs by MALDI-TOF MS. It is filed as functional, organism-based. The gist of the method:
as §2

In experiment [12] the test system is Candida albicans. Briefly: Upregulation of Glutathione reductase expression in Candida albicans SC5314 at 200 uM after 24 hrs by MALDI-TOF MS. The format is functional, organism-based. The gist of the method: as §1
Experiment [13] deals with Candida albicans. Briefly: Down regulation of in MCA1 expression in Candida albicans SC5314 at 40 uM after 4 hrs by quantitative PCR analysis. The format is functional, organism-based. The method, boiled down: as §3
Experiment [14] deals with Candida albicans. Briefly: Upregulation of Heat shock protein 90 homologue expression in Candida albicans SC5314 at 40 uM after 24 hrs by MALDI-TOF MS. It is filed as functional, organism-based. The gist of the method: as §1

Regarding `CC(C)=CCC/C(C)=C/CC/C(C)=C/CO` [FARNESOL], the result in the experiment with Candida albicans [1], with Candida albicans [2], in the experiment with Candida albicans [3], in the experiment on Candida albicans [4], in the experiment on Candida albicans [5] and in the experiment with Candida albicans [6] was Active. For the same compound, the result in the experiment with Candida albicans [7], with Candida albicans [9], in the experiment with Candida albicans [11], with Candida albicans [12] and in the experiment with Candida albicans [14] was Active. In addition, the Activity in the experiment with Candida albicans [8] is listed as 5%. For the same compound, the outcome with Candida albicans [10] and in the experiment on Candida albicans [13] was inactive.
